# ChEMBL document CHEMBL1773017, “The identification of 4,7-disubstituted naphthoic acid derivatives as UDP-competitive antagonists of P2Y14” (Bioorg Med Chem Lett, 2011)
# What was measured:
# [1] = Metabolic stability in C57BL/6 mouse Hepatocyte assessed as parent compound remaining at 20 uM after 2 hrs; assay type: ADME, cell-based; details: hepatocytes, read-out: Stability
# Procedure, shortened: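 Hepatocytes were isolated from mouse liver by two-step perfusion with 50 U/mL collagenase. Compound was incubated with the hepatocytes for 2 h, and metabolic stability was read out as the percentage of parent drug remaining.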
# [2] = Half life in C57BL/6 mouse at 50 mg/kg, po and 2 mg/kg, iv; assay type: ADME, organism-based; details: in vivo
# Procedure, shortened: (§1)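 C57BL/6 mice were dosed orally at 50 mg/kg (one analog at 25 mg/kg) in 5% Tween-80. They were also dosed intravenously at 2 mg/kg in 60% PEG-200. Oral bioavailability, half-life and intrinsic clearance come from these dosings.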
# [3] = Cmax in C57BL/6 mouse at 50 mg/kg, po administered in 5% Tween-80; assay type: ADME, organism-based; parameters: dose 50 mg/kg, route oral; details: in vivo; procedure, shortened: as §1
# [4] = Oral bioavailability in C57BL/6 mouse at 50 mg/kg, po administered in 5% Tween-80; assay type: ADME, organism-based; details: in vivo; procedure, shortened: as §1
# [5] = Antagonist activity at chimpanzee P2Y14 receptor expressed in HEK293 cells assessed as calcium flux by FLIPR assay; assay type: functional, cell-based; details: Pan troglodytes
# [6] = molecular target: T1, P2Y purinoceptor 14 (Mus musculus, UniProt Q9ESG6); assay: Antagonist activity at mouse P2Y14 receptor expressed in HEK293 cells assessed as calcium flux by FLIPR assay; assay type: functional, cell-based
# T1 sequence (Q9ESG6 whole entry): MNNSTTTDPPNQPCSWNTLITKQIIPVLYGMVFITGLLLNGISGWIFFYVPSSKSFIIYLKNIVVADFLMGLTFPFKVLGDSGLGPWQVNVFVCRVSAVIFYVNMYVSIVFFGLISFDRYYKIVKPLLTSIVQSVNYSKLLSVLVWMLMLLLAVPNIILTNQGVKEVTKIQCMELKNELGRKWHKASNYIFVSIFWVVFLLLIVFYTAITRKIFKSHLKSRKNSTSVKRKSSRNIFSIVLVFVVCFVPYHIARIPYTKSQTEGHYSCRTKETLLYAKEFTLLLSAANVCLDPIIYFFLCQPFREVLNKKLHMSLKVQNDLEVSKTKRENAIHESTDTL
# [7] = tested on: Mus musculus; assay: Intrinsic clearance in C57BL/6 mouse at 2 mg/kg, iv administered in 60% PEG-200; assay type: ADME, organism-based; parameters: dose 2 mg/kg, route intravenous; details: in vivo; procedure, shortened: as §1
# [8] = Displacement of [3H]-UDP from chimpanzee P2Y14 receptor expressed in HEK293 cells; assay type: cell-based, Pan troglodytes
# [9] = Oral bioavailability in C57BL/6 mouse at 25 mg/kg, po administered in 5% Tween-80; assay type: ADME, organism-based; details: in vivo; procedure, shortened: as §1
# [10] = Cmax in C57BL/6 mouse at 25 mg/kg, po administered in 5% Tween-80; assay type: ADME, organism-based; parameters: dose 25 mg/kg, route oral; details: in vivo; procedure, shortened: as §1
# [11] = tested on: Mus musculus; assay: Drug metabolism in Mrp2 (-/-) mouse assessed as (2S,3S,4S,5R,6S)-6-(7-(4-fluoro-2,6-dimethylbenzyloxy)-4-(thiophen-3-yl)-2-naphthoyloxy)-3,4,5-trihydroxytetrahydro-2H-pyran-2-carboxylic acid recovery in bile at 2 mg/kg, po up to 24 hrs; details: in vivo
Compound,"remaining at 2 h, 20 µM [1] [%]",half-life [2] [h],Cmax [3] [µM],bioavailability [4] [%],IC50 [5] [nM],IC50 [6] [nM],CL [7] [mL/min/kg],Ki [8] [nM],bioavailability [9] [%],Cmax [10] [µM],Activity [11] [%]
O=C(O)c1cc(-c2cscc2C(O)(C(F)(F)F)C(F)(F)F)c2ccc(-c3ccc(OC(F)(F)F)cc3)cc2c1,91,4.1,37,45,91,350,1.9,54,,,
O=C(O)c1cc2cc(-c3ccc(OC(F)(F)F)cc3)ccc2c(-c2ccsc2)c1F,85,4.3,89,129,110,380,3.3,110,,,
O=C(O)c1cc(-c2ccsc2)c2ccc(-c3ccc(OC(F)(F)F)cc3)cc2c1,62,1.1,,,14,54,18,29,92,18,
Cc1cccc(C)c1COc1ccc2c(-c3ccccc3)cc(C(=O)O)cc2c1,,,,,41,110,,42,,,
COc1ccc2c(-c3ccccc3)cc(C(=O)O)cc2c1,,,,,,,,4000,,,
O=C(O)c1cc(-c2ccccc2)c2ccc(Oc3ccccc3)cc2c1,,,,,4100,4900,,1500,,,
O=C(O)c1cc(-c2ccc(C(O)C(F)(F)F)cc2)c2ccc(-c3ccc(C(F)(F)F)cc3)cc2c1 (stereo not drawn),,,,,5,13,,14,,,
CS(=O)(=O)c1cscc1-c1cc(C(=O)O)cc2cc(-c3ccc(OC(F)(F)F)cc3)ccc12,16,3.2,16,4,86,,3.7,32,,,
Cc1cc(F)cc(C)c1COc1ccc2c(-c3ccsc3)cc(C(=O)O)cc2c1,8,2.7,23,12,4,14,7.1,14,,,> 99
Cc1cccc(C)c1COc1ccc2c(-c3ccsc3)cc(C(=O)O)cc2c1,,,,,6,26,,16,,,
Cc1cccc(C)c1COc1ccc2c(OCc3ccccc3)cc(C(=O)O)cc2c1,,,,,89,110,,21,,,
Cc1cccc(C)c1OCc1ccc2c(-c3ccccc3)cc(C(=O)O)cc2c1,,,,,1500,2100,,340,,,
O=C(O)c1cc(-c2ccc([C@@H](O)C(F)(F)F)cc2)c2ccc(-c3ccc(C(F)(F)F)cc3)cc2c1,,,,,1,4,,10,,,
O=C(O)c1cc(-c2ccccc2)c2ccc(OCc3ccccc3)cc2c1,,,,,3500,3500,,160,,,

# Results, then the molecule that gave them:
"remaining at 2 h, 20 µM [1] [%]",half-life [2] [h],Cmax [3] [µM],bioavailability [4] [%],IC50 [5] [nM],IC50 [6] [nM],CL [7] [mL/min/kg],Ki [8] [nM],bioavailability [9] [%],Cmax [10] [µM],Activity [11] [%],Compound
,,,,6500,13000,,,,,,Cc1cccc(C)c1COc1ccc2ccc(C(=O)O)cc2c1
,,,,91,190,,29,,,,O=C(O)c1cc(-c2ccccc2)c2ccc(OCc3c(Cl)cccc3Cl)cc2c1
,,,,7,20,,7,,,,CS(=O)(=O)c1ccc(-c2cc(C(=O)O)cc3cc(-c4ccc(C(F)(F)F)cc4)ccc23)cc1
,,,,> 40000,> 13000,,,,,,O=C(O)c1ccc(COc2ccc3c(-c4ccccc4)cc(C(=O)O)cc3c2)cc1
,,,,11,51,,21,,,,O=C(O)c1cc(-c2ccc([C@H](O)C(F)(F)F)cc2)c2ccc(-c3ccc(C(F)(F)F)cc3)cc2c1
93,13,34,,490,1300,7.6,170,,,,O=C(O)c1cc2cc(-c3ccc(OC(F)(F)F)cc3)ccc2c(-c2ccsc2)c1O
39,3,113,67,1,8,1.6,4,,,,O=C(O)c1cc(-c2ccc([C@@H](O)C(F)F)cc2)c2ccc(-c3ccc(C(F)(F)F)cc3)cc2c1
